# This is one part of a sample in which hits are shown more often than they occur.
# INS promoter act – TRM-6 insulin promoter activation. TRM-6 cells (human fetal islet line), insulin promoter eGFP reporter, imaging; plate-scaled: unstimulated 0, stimulated control 100. activation, % at 2 µM. AID 1296. 130,000 tested, 0.81% active;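 active = activation at 2 µM above a set limit, confirmed on inspection of the cell images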;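 also: share of cells whose green reporter signal exceeds an intensity cutoff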
#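 Assay system: TRM-6 human fetal islet cells, insulin promoter–eGFP reporter; Also added: 0.75 µM tamoxifen as reporter inducer; Schedule: 15 h tamoxifen pre-treatment, 48 h compound treatment at 37 °C; Signal: fixed-cell fluorescence microscopy, eGFP plus Hoechst; Read-out: percent activation from GFP-positive cell fraction; Control set: stimulated and unstimulated wells.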
# * = called active by the depositor.
SMILES,INS promoter act
O=C1C(=O)N(CCN2CCOCC2)C(c2ccncc2)/C1=C(/O)c1ccc2c(c1)OCO2 (stereo not drawn),4
O=C(CSCc1ccccc1)N1CCN(c2ccc(F)cc2)CC1,-4
N#CC1=C(N)N(c2ccc(Oc3ccccc3)cc2)C(=O)C1,6
O=C(C[n+]1ccccc1)Nc1ccccc1C(=O)O,0
COc1cc(OC)c(OC)cc1CNc1cc(C)ccc1OC,9
Cc1ccc(NC(=O)CN(C)C(=O)CSc2nc(C)cs2)cc1,6
COCCN(C(=O)CNC(=O)c1ccco1)C(C(=O)NC1CCCC1)c1cccs1 (stereo not drawn),0
CC1(C)CN2C(=S)N(c3ccccc3)C(c3ccccc3)N2C1 (stereo not drawn),3
O=C(CSCc1ccc(Cl)cc1)Nc1ccc(S(=O)(=O)N2CCOCC2)cc1,-5
COCCNC(=O)CN(C(=O)c1ccc(N2CCCC2)nc1)c1ccccc1,773*
CCOc1ccccc1-n1c(=O)c2ccccc2c2ccccc2c1=O,-5
O=C(Nc1ccccc1)O/N=C/c1ccccc1Cl,87*
CN(C)c1ccc(CNn2cnnc2SCc2ccc(F)cc2)cc1,-6
COc1cccc(NC(=O)C2C3C=CC4(O3)C2C(=O)N(C(C)C)C4C(=O)NC2CCCCC2C)c1 (stereo not drawn),-29
O=C(NC12CC3CC(CC(C3)C1)C2)c1ccc(-c2ccccc2Cl)o1,219*
CCOC(=O)c1c(NC(=S)Nc2ccccc2)sc2c1CCN(CCc1ccccc1)C2,233*
COc1ccccc1NC(=O)C1=C(C)NC(=O)NC1c1cc(C)cs1 (stereo not drawn),111
C(=N\N(Cc1ccccc1)c1ccccc1)/c1ccco1,10
Cc1[nH]nc(Sc2ccccn2)c1[N+](=O)[O-],8
CC1CN(C(=S)NC(=O)C2CCCCC2)CC(C)O1 (stereo not drawn),3
CC1=CC(C)(C)N(C(=O)Nc2ccccc2)c2ccccc21,0
COC(=O)COn1c(SC(C)C)nc2ccccc2c1=O,7
CCCCC(=O)Nc1ccc(C(=O)Nc2nnc(COC)s2)cc1,-3
CCn1c(Cc2ccccc2)nnc1SCC(=O)Nc1ccccc1N1CCOCC1,188
N#CC1=C(N)C(C#N)(C#N)[C@H](c2ccoc2)[C@H]2CN(Cc3ccccc3)CC=C12,212*
SMILES,INS promoter act
C=CCNS(=O)(=O)c1ccc2c(c1)n(C)c(=O)n2C,-6
Cc1ccc(C2=[N+]([O-])C3(CCCCC/C3=N\NC(N)=S)N(O)C2(C)C)o1 (stereo not drawn),9
O=C(O)CCSc1nnc(SCC(=O)NCC(F)(F)F)s1,9
COC(=O)C(C(=O)NCC1CCCO1)C1CCCCCC1 (stereo not drawn),-8
CNc1c([N+](=O)[O-])cnn1-c1cccc(Cl)n1,-3
CCn1nc(C(=O)OC(C(=O)c2c[nH]c3ccccc23)c2ccccc2)c2ccccc2c1=O (stereo not drawn),-9
CN(C)S(=O)(=O)c1ccc(NC(=O)CN2CCCc3ccccc32)cc1,383*
COc1ccc(NC(=O)CN2c3cccc4cccc(c34)S2(=O)=O)cc1,8
CCOC(=O)c1c(NC(=O)CN2CCOCC2)sc(C(=O)NC)c1C,-7
Cc1csc(NC(=O)C(NS(=O)(=O)c2ccc(Br)s2)c2ccccc2)n1 (stereo not drawn),0
O=C(c1ccccn1)c1cc2ccccc2n1S(=O)(=O)c1ccccc1,3
Cc1ccc(C2(c3noc(CN4CCC(c5ccncc5)CC4)n3)CCCC2)cc1,0
CCN(CC)C(=O)Cn1cc(C(=O)C(=O)N2CCCc3ccccc32)c2ccccc21,154
Cc1ccc(CCNC(=O)C2CCN(c3nn4c(=O)cc(C)nc4s3)CC2)cc1,108
COC(=O)Cn1c(C)nc2c(sc3nc(C)cc(C)c32)c1=O,5
CCC(C)(C)NC(=O)C(c1ccc(C)cc1)N(Cc1ccco1)C(=O)CCC(=O)Nc1nccs1 (stereo not drawn),-2
CCN(CC)C(=O)CSc1nnc(-c2ccco2)o1,500*
COc1cccc2c1N1C(=O)c3c(C(=O)O)cccc3C1CC2(C)C (stereo not drawn),0
COC(=O)C1=C(C)N(c2cccc(C(C)=O)c2)C(=O)C1,475*
CCCSc1nnc(Cn2c(=O)sc3ccccc32)n1C,-25
CCN(CC(=O)NCCc1ccccc1)S(=O)(=O)c1ccc(Br)cc1,4
O=C(CN1CCN(c2cccc(Cl)c2)CC1)N1CCCC1,-7
Cc1ccc(N=Nc2ccc(O)c3ncccc23)cc1C,279*
O=[N+]([O-])c1cccc(-c2nc(NCc3ccccc3)c3ccccc3n2)c1,322*
CC1CCCCN1C(=O)COc1ccccc1F (stereo not drawn),0
SMILES,INS promoter act
O=C(CCCCCNC(=O)c1ccccc1)C[N+](=O)[O-],8
CCOc1cccc(-c2cc(C(=O)N3N=C(C)CC3(O)C(F)F)c3ccccc3n2)c1 (stereo not drawn),6
O=C(COC(=O)/C=C/c1ccco1)Nc1cccc([N+](=O)[O-])c1,-9
O=c1[nH]c(CN2CCN(Cc3ccc4c(c3)OCO4)CC2)nc2ccccc12,3
Cc1ccc(Cn2nnc(C(=O)Nc3cc(C)ccc3C)c2N)cc1,6
O=C(NCc1ccccc1)c1ccc(S(=O)(=O)C(F)F)cc1,-3
CC/C(=C/c1sc2ccccc2[n+]1CC)SC,0
O=C(Nc1nccs1)c1cccc(NC(=O)c2ccco2)c1,-93
COc1ccccc1NC(=O)CCc1nc(-c2cccs2)no1,83*
Cc1cc(Cl)ccc1OCC(=O)Nc1ccccc1N1CCOCC1,363
Cn1c(Cn2cnc([N+](=O)[O-])n2)nnc1SCC(=O)Nc1ccc(Br)cc1,-7
CN(C)S(=O)(=O)c1ccc(Cl)c(NC(=O)CSc2nc3ccccc3c(=O)n2CCCN2CCOCC2)c1,-9
CC(=O)c1cn(CC(=O)NCc2ccc3c(c2)OCO3)c2ccccc12,3
CCOC(=O)c1oc2ccc(CNC(C)(C)C)c(Cl)c2c1C,431*
CC(=O)c1ccc(NC(=O)CN2C(=O)CCC2=O)cc1,-7
Cc1ccc(C)c2c1[nH]c1ccc([N+](=O)[O-])cc12,0
CCOC(=O)c1c(C)sc2c1N(C(=O)CN1CCOCC1)c1cc(Cl)ccc1S2,162
COc1cccc(C(C(=O)NC2CCCCC2)N(C(=O)c2ccccn2)c2cccnc2)c1 (stereo not drawn),627*
CC(=O)N1N=C(c2ccncc2)OC12CCCCC2,8
O=C(/C=C/c1ccc(F)cc1)c1ccccc1Br,9
CCN1CCN(S(=O)(=O)c2ccc(Br)s2)CC1,-93
Cc1cc(C)c2nc(N3CCC(C(=O)NCCCN4CCCCC4)CC3)sc2c1,513*
Cc1nc(N)c(C#N)c(-c2ccccc2)c1C,0
Cc1ccc(S(=O)(=O)Nc2cc(Cl)c(O)cc2C)cc1,9

# Compound activity (PubChem)
